The record followed here is ChEMBL document CHEMBL2010756, “New 4-[(5-arylidene-2-arylimino-4-oxo-3-thiazolidinyl)methyl]benzoic acids active as protein tyrosine phosphatase inhibitors endowed with insulinomimetic effect on mouse C2C12 skeletal muscle cells” (Eur J Med Chem, 2012).

pIC50, pKi: −log10 of the molar value. Activity calls are given as the source filed them. The rule behind the calls is not given here. Some results are limits rather than exact numbers.

Data set [1] is filed under the species Homo sapiens. Briefly: Selectivity ratio of IC50 for human recombinant LMW-PTP IF2 to IC50 for human recombinant LMW-PTP IF1. A digest of the protocol: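 Recombinant human LMW-PTP IF1 and IF2 (GST cleaved off) were assayed at 37 °C in pH 7.0 β,β-dimethylglutarate/EDTA/DTT buffer. Fixed p-nitrophenylphosphate equal to each isoform's Km was used, with p-nitrophenolate read at 400 nm. IC50 came from fitting vi/v0 against inhibitor concentration to a four-parameter equation. The ratio is IF2 IC50 over IF1 IC50.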

Another data set relates to C2C12. Briefly: Cytotoxicity against mouse C2C12 cells at 25 uM after 2 hrs by MTT assay. The data set is classed as cell-based. The following applies: c2c12, 2 h. The method, boiled down: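 C2C12 myoblasts were differentiated 4 days in DMEM/2% horse serum, then serum-starved 20 h. Compounds at 25 µM final (DMSO vehicle) were given for 2 h. MTT was added at 0.5 mg/ml final, 37 °C for 2 h. Cells were lysed in DMSO and formazan read at 570 nm, expressed as % of DMSO control, mean ± SE of three replicates.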

Data set [2] deals with T1, Tyrosine-protein phosphatase non-receptor type 1 (Homo sapiens, UniProt P18031).
T1 sequence (P18031 whole entry): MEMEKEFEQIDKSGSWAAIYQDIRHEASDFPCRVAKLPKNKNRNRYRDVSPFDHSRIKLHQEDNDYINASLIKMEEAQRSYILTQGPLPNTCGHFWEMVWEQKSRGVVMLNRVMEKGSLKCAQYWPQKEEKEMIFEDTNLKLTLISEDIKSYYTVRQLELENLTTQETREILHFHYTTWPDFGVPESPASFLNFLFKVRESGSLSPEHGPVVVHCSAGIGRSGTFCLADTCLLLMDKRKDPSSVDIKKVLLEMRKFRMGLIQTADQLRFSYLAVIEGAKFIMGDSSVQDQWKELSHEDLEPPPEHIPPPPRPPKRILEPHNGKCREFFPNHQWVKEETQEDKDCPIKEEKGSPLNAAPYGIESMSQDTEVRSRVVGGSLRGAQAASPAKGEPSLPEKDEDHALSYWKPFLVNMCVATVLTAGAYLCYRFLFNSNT
Briefly: Competitive inhibition of GST-tagged human recombinant PTP1B expressed in Escherichia coli TB1 using p-nitrophenylphosphate as substrate by Line-Weaver Burk plot. A digest of the protocol:
(§1)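 Human enzymes were expressed in E. coli TB1 as GST fusions and purified on glutathione-Sepharose. GST was removed by thrombin (3 h, 37 °C), followed by gel filtration. Assays ran at 37 °C in pH 7.0 buffer (0.075 M β,β-dimethylglutarate, 1 mM EDTA, 5 mM DTT) with p-nitrophenylphosphate, read at 400 nm. Initial rates were measured in triplicate at differing substrate and inhibitor levels, and apparent Km was plotted against inhibitor concentration to give Ki.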

The target in data set [3] is T2, Low molecular weight phosphotyrosine protein phosphatase (Homo sapiens, UniProt P24666).
T2 sequence (P24666 whole entry): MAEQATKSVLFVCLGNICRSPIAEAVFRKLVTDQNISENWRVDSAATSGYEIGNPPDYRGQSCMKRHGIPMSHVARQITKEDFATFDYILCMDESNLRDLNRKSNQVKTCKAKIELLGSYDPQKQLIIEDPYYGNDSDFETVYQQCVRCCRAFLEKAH
Briefly: Competitive inhibition of GST-tagged human recombinant LMW-PTP IF1 expressed in Escherichia coli TB1 using p-nitrophenylphosphate as substrate by Line-Weaver Burk plot. A digest of the protocol:
as §1

The target of data set [4] is T3, Tyrosine-protein phosphatase non-receptor type 1 (Mus musculus) (UniProt P35821).
T3 sequence (whole entry): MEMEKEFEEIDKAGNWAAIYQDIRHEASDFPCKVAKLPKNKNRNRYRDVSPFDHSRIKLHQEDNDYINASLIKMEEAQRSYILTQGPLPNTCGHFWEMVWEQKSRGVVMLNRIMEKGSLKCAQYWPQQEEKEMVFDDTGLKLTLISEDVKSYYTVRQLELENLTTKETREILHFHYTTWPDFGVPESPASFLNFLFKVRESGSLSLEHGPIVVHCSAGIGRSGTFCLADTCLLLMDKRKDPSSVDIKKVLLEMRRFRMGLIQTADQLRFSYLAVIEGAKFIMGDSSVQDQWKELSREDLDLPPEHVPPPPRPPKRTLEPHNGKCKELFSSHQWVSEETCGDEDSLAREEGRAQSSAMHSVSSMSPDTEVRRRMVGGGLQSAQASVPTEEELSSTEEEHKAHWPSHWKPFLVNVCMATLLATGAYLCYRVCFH
Nature of the data set: Inhibition of PTP1B in mouse C2C12 cells assessed as increase in intracellular 2-deoxyglucose uptake using [3H]glucose as substrate at 25 uM after 90 mins by scintillation counting. It counts as cell-based. A digest of the protocol: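 C2C12 myotubes were differentiated and serum-starved 20 h, then treated 90 min with 25 µM compound (1.2% DMSO). Insulin 10 nM for 30 min was the positive control. 0.1 µCi 2-deoxy-D-[3H]glucose in Ringer–Hepes was taken up 15 min at 37 °C. Cells were washed with cold PBS, lysed in 0.2 M NaOH and counted by scintillation, normalized to protein. Mean ± SE of three replicates.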

For data set [5], the species on record is Homo sapiens. Briefly: Selectivity ratio of IC50 for human recombinant TCPTP to IC50 for human recombinant PTP1B. The method, boiled down: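 IC50 values were from initial p-nitrophenylphosphate hydrolysis (400 nm) in pH 7.0 β,β-dimethylglutarate/EDTA/DTT buffer, fitted to a four-parameter equation. PTP1B (recombinant human, GST cleaved) was assayed at 37 °C with substrate at its Km. Commercial recombinant TC-PTP (0.02 µg) was assayed with 2.8 mM p-nitrophenylphosphate, stopped with KOH. The ratio is TC-PTP IC50 over PTP1B IC50.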

Data set [6] deals with T2, Low molecular weight phosphotyrosine protein phosphatase. Briefly: Competitive inhibition of GST-tagged human recombinant LMW-PTP IF2 expressed in Escherichia coli TB1 using p-nitrophenylphosphate as substrate by Line-Weaver Burk plot. A digest of the protocol: as §1
Data set [7] has as its target T4, Tyrosine-protein phosphatase non-receptor type 2 (Homo sapiens, UniProt P17706).
T4 sequence (P17706 whole entry): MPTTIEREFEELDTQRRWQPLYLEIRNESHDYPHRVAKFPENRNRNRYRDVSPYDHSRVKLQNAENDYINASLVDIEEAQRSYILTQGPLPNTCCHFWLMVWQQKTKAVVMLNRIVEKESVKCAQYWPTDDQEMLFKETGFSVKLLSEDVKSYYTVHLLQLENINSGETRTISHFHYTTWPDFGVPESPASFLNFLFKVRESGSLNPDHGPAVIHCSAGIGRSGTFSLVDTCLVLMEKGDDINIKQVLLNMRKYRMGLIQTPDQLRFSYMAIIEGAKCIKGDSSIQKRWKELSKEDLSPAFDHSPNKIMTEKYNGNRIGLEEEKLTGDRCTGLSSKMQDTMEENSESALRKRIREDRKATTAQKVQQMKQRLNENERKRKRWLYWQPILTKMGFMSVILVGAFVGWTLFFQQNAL
Briefly: Competitive inhibition of human recombinant TCPTP using p-nitrophenylphosphate as substrate by Line-Weaver Burk plot.

The target of data set [8] is T3, Tyrosine-protein phosphatase non-receptor type 1 (Mus musculus). Nature of the data set: Inhibition of PTP1B in mouse C2C12 cells assessed as increase in insulin receptor beta tyrosine phosphorylation at 25 uM. It counts as cell-based. The method, boiled down: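 Differentiated, 20 h serum-starved C2C12 myotubes were exposed to 25 µM compound (1.2% DMSO) for 90 min at 37 °C. Insulin 10 nM for 30 min served as positive control. Lysates in SDS sample buffer were run on SDS-PAGE and western blotted for phospho-IRβ, normalized to actin, in at least three experiments.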

As for `O=C(O)c1ccc(CN2C(=O)/C(=C/c3ccc(OCc4ccccc4)cc3)S/C2=N\c2ccc(C(F)(F)F)cc2)cc1`, the Ratio IC50 is more than 3 in the data set listed under Homo sapiens [1] and more than 2 in the data set listed under Homo sapiens [5]. Further, in the data set with C2C12, the Activity result is “Non-toxic”. For the same compound, the pIC50 in data set [2] was 5.85; in data set [3], 5.40; in data set [6], 4.60; in data set [7], 5.66. The pKi in data set [2] is 5.92. In addition, the inhibition entry in data set [4] and in data set [8] was “Active” in each case.

Regarding `O=C(O)c1ccc(CN2C(=O)/C(=C/c3cccc(OCc4ccccc4)c3)S/C2=N\c2ccc(C(F)(F)F)cc2)cc1`, the Ratio IC50 is more than 3 in the data set filed under Homo sapiens [1] and more than 2 in the data set listed under Homo sapiens [5]. In addition, the Activity entry in the data set on C2C12 is listed as “Non-toxic”. The pIC50 is 5.25 in data set [2], 4.92 in data set [3], less than 3.82 in [6] and less than 4.00 in data set [7]. Also, the inhibition result in [4] and in [8] was “Active” each time.

For the compound `O=C(O)c1ccc(CN2C(=O)/C(=C/c3cccc(Oc4ccccc4)c3)S/C2=N\c2ccc(C(F)(F)F)cc2)cc1`, the Ratio IC50 in the data set listed under Homo sapiens [1] was more than 3; in the data set listed under Homo sapiens [5], 2. Further, the Activity entry in the data set on C2C12 is “Non-toxic”. Also, the pIC50 in data set [2] is 4.98; in data set [3] it was 4.86; in [6], less than 3.82; in [7] it was 4.69. Further, the inhibition result in data set [4] is “Active”.

With `COc1ccc(/N=C2\S/C(=C\c3ccc(OCc4ccccc4)cc3)C(=O)N2Cc2ccc(C(=O)O)cc2)cc1`, the Ratio IC50 was 1.4 in the data set filed under Homo sapiens [1] and more than 2 in the data set filed under Homo sapiens [5]. In addition, the Activity result with C2C12 was “Non-toxic”. Further, the pIC50 in data set [2] is 5.52; in [3] it was 5.19; in data set [6], 5.04; in data set [7], 5.02. For the same compound, the inhibition result in data set [4] and in [8] was “inactive” in each case.

As to `COc1ccc(/N=C2\S/C(=C\c3cccc(Oc4ccccc4)c3)C(=O)N2Cc2ccc(C(=O)O)cc2)cc1`, the Ratio IC50 in the data set listed under Homo sapiens [1] was more than 3; in the data set listed under Homo sapiens [5], more than 2. Besides, in the data set with C2C12, the Activity entry is recorded as “Non-toxic”. Further, the pIC50 in data set [2] was 4.96; in data set [3], 4.92; in [6], 4.66; in data set [7] it was 4.69. Also, the inhibition result in [4] is “inactive”. In addition, the inhibition result in data set [8] is “Active”.

As to `COc1ccc(/N=C2\S/C(=C\c3ccc(Oc4ccccc4)cc3)C(=O)N2Cc2ccc(C(=O)O)cc2)cc1`, the Activity entry with C2C12 is listed as “Non-toxic”. For the same compound, the pIC50 was 5.60 in data set [2], 4.95 in data set [3], 4.74 in [6] and 5.15 in data set [7]. Moreover, the inhibition result in [4] is “inactive”. Moreover, the Ratio IC50 in the data set filed under Homo sapiens [5] was more than 2. Also, the inhibition entry in [8] is “Active”.

In the case of `O=C(O)c1ccc(CN2C(=O)/C(=C/c3ccc(Oc4ccccc4)cc3)S/C2=N\c2ccc(C(F)(F)F)cc2)cc1`, the figures for the Ratio IC50 in the data set filed under Homo sapiens [1] and in the data set listed under Homo sapiens [5] were more than 3 and 7.1, respectively. Also, the Activity entry in the data set on C2C12 was “Non-toxic”. Also, the pIC50 in [2] was 5.66; in [3] it was 5.14; in data set [6] it was 4.48; in [7] it was 4.81.

Turning to `O=C(O)c1ccc(CN2C(=O)/C(=C/c3ccc4ccccc4c3)S/C2=N\c2ccc(C(F)(F)F)cc2)cc1`, the Ratio IC50 in the data set listed under Homo sapiens [1] is more than 3; in the data set filed under Homo sapiens [5], more than 2. For the same compound, the Activity result in the data set on C2C12 is reported as “Non-toxic”. In addition, the pIC50 was 5.62 in data set [2], 5.24 in [3], 4.82 in [6] and 4.69 in data set [7]. For the same compound, the inhibition result in data set [4] and in [8] was “Active” throughout.

As for `COc1ccc(/N=C2\S/C(=C\c3cccc(OCc4ccccc4)c3)C(=O)N2Cc2ccc(C(=O)O)cc2)cc1`, the values for the Ratio IC50 in the data set listed under Homo sapiens [1] and in the data set listed under Homo sapiens [5] were more than 3 and more than 2, respectively. Also, the Activity result in the data set on C2C12 is “Non-toxic”. For the same compound, the pIC50 is 5.29 in data set [2], 5.02 in data set [3], 4.76 in data set [6] and 4.94 in data set [7]. Besides, in data set [4], the inhibition result is “inactive”. The inhibition entry in data set [8] was “Active”.

For `COc1ccc(/N=C2\S/C(=C\c3ccc4ccccc4c3)C(=O)N2Cc2ccc(C(=O)O)cc2)cc1`, in the data set with C2C12, the Activity entry was “Non-toxic”. For the same compound, the pIC50 is 5.05 in data set [2], 4.94 in data set [3], 4.93 in data set [6] and 4.57 in data set [7]. Further, the Ratio IC50 in the data set filed under Homo sapiens [5] is more than 2.
